Experimental data reported in ChEMBL document CHEMBL4428077, “Synthesis and Biological Evaluation of N-((1-(4-(Sulfonyl)piperazin-1-yl)cycloalkyl)methyl)benzamide Inhibitors of Glycine Transporter-1” (J Med Chem, 2016).
Blank lines part the entries; values can stand above or below the compound they belong to.

Legend:
[1] = Apparent permeability from apical to basolateral side in human Caco2 cells; assay type: ADME, cell-based; details: Caco-2
Summary of the method: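 Caco-2 monolayer permeability measured in both the A-to-B and B-to-A directions and reported as P_app (×10⁻⁶ cm/s).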

[2] = Protein binding in human plasma; assay type: ADME, cell-free; details: read-out: PPB (converted)
[3] = Drug level in cynomolgus monkey plasma at 10 mg/kg, po measured at 12 hrs post dose by LC-MS/MS analysis; assay type: ADME, organism-based, Macaca fascicularis
Summary of the method: (§1)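 Cynomolgus monkeys (n = 3/group) fitted with subcutaneous CSF ports were dosed orally at 0.4−15.7 μmol/kg in 5% Solutol plus 20% Captisol in 25 mM PBS, pH 2. CSF (about 0.30 mL) and blood were sampled predose and at 0.5, 1, 2, 3, 4, 8, 12 and 24 h. Quantitation limit 1.0 ng/mL; mean ± SD.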

[4] = target: Voltage-gated inwardly rectifying potassium channel KCNH2 (Homo sapiens, UniProt Q12809); experiment: Inhibition of human ERG channel expressed in HEK293 cells by patch clamp assay; assay type: cell-based
Voltage-gated inwardly rectifying potassium channel KCNH2, sequence (Q12809 whole entry): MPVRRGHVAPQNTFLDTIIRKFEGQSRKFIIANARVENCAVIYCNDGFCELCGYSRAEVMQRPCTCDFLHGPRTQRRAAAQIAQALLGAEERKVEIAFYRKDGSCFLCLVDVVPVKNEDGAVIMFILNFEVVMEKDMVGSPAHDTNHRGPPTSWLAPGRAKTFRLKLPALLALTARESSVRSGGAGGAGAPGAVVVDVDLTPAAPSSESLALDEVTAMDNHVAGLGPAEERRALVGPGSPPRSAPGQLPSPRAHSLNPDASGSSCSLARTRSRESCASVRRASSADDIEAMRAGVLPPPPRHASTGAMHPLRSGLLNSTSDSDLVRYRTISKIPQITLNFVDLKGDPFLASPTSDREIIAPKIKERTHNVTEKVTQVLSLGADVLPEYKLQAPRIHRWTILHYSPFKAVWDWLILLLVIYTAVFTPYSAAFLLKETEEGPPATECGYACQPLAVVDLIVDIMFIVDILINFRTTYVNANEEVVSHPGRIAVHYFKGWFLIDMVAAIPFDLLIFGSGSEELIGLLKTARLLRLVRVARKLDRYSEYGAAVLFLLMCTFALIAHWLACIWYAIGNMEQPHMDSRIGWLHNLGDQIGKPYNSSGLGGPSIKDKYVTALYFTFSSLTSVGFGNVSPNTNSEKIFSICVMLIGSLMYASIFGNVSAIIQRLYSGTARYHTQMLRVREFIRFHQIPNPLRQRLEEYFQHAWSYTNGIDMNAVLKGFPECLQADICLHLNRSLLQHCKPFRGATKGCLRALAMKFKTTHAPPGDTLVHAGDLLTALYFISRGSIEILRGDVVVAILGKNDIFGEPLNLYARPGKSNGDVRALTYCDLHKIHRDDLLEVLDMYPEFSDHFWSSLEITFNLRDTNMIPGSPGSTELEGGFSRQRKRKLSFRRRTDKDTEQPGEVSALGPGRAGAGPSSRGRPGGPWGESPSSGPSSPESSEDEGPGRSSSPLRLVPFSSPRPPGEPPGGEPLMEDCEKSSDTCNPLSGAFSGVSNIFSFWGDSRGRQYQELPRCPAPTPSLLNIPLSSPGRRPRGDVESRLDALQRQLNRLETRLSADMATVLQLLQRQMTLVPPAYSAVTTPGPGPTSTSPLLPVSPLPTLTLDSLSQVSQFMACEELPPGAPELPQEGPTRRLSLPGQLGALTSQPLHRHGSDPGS
Summary of the method: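 PatchXpress patch-clamp on HEK293 cells stably expressing hERG. Five-point concentration-response, n = 3.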

[5] = Drug level in po dosed Sprague-Dawley rat plasma measured 2 hrs post dose by LC-MS/MS analysis; assay type: ADME, organism-based; details: in vivo
[6] = Drug level in cynomolgus monkey CSF at 10 mg/kg, po measured at 0.5 hr post dose by LC-MS/MS analysis; assay type: ADME, organism-based, Macaca fascicularis, Cerebrospinal fluid; details: read-out: Drug uptake; summary of the method: as §1
[7] = Protein binding in monkey plasma; details: cynomolgus monkey, read-out: PPB (converted)
[8] = Ratio of drug level in Sprague-Dawley rat brain to plasma at 3 to 10 mg/kg, po measured 2 hrs post dose by LC-MS/MS analysis; assay type: ADME, organism-based; details: read-out: BPR
Summary of the method: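 Drug-naive male Sprague–Dawley rats (n = 4–5/group) were dosed orally in 5% Solutol/10% Captisol in 25 mM PBS, pH 2, and euthanized by CO2 2 h post-dose. CSF (50–100 μL) was taken from the cisterna magna, and brain and plasma were collected; drug was measured in each matrix. Quantitation limit 1.0 ng/mL.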

[9] = Drug level in cynomolgus monkey CSF at 10 mg/kg, po measured at 24 hrs post dose by LC-MS/MS analysis; assay type: ADME, organism-based, Macaca fascicularis, Cerebrospinal fluid; details: read-out: Drug uptake; summary of the method: as §1
[10] = Volume of distribution at steady state in Sprague-Dawley rat at 10 mg/kg, po or 2 mg/kg, iv administered as single dose measured up to 24 hrs post dose by LC-MS/MS analysis; assay type: ADME, organism-based; details: in vivo, read-out: Vdss
Summary of the method: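 Groups of three drug-naive adult male Sprague–Dawley rats, single dose: IV 3.1 μmol/kg in 5% DMSO/10% Solutol in saline (5 mL/kg), or PO 15.7 μmol/kg in 5% Solutol/10% Captisol in 25 mM PBS adjusted to pH 2 with HCl. Plasma concentration–time data give the parameters; mean ± SD.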

[11] = Drug level in po dosed cynomolgus monkey plasma measured up to 24 hrs post dose by LC-MS/MS analysis; assay type: ADME, organism-based, Macaca fascicularis; details: in vivo
[12] = Intrinsic clearance in human; assay type: ADME
Cytochrome P450 3A4 = Cytochrome P450 3A4 (Homo sapiens, UniProt P08684); experiment: Inhibition of CYP3A4 (unknown origin); assay type: ADME
Cytochrome P450 3A4, sequence (P08684 whole entry): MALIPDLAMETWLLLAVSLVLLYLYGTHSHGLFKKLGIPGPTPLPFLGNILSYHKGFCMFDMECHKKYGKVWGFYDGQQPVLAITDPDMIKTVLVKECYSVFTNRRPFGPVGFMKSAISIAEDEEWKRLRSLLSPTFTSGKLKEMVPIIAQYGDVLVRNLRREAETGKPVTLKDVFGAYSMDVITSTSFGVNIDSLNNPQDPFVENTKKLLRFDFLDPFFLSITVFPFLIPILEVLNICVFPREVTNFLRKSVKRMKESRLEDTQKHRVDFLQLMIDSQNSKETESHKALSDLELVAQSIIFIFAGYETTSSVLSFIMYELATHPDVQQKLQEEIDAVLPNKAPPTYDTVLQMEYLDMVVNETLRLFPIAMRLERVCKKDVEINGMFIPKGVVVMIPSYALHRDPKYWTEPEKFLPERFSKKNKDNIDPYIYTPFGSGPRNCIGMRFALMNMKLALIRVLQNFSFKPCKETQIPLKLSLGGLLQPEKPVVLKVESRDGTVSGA

[13] = AUClast in Sprague-Dawley rat plasma at 10 mg/kg, po or 2 mg/kg, iv administered as single dose measured up to 24 hrs post dose by LC-MS/MS analysis; assay type: ADME, organism-based
Summary of the method: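 Single-dose PK in drug-naive adult male Sprague−Dawley rats, n = 3 per group: 3.1 μmol/kg IV in 5% DMSO/10% Solutol in saline (5 mL/kg), or 15.7 μmol/kg PO in 5% Solutol/10% Captisol in 25 mM PBS, pH adjusted to 2 with HCl. Plasma parameters reported as mean ± SD.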

Cytochrome P450 2C9 = Cytochrome P450 2C9 (Homo sapiens, UniProt P11712); experiment: Inhibition of CYP2C9 (unknown origin); assay type: ADME
Cytochrome P450 2C9, sequence (P11712 whole entry): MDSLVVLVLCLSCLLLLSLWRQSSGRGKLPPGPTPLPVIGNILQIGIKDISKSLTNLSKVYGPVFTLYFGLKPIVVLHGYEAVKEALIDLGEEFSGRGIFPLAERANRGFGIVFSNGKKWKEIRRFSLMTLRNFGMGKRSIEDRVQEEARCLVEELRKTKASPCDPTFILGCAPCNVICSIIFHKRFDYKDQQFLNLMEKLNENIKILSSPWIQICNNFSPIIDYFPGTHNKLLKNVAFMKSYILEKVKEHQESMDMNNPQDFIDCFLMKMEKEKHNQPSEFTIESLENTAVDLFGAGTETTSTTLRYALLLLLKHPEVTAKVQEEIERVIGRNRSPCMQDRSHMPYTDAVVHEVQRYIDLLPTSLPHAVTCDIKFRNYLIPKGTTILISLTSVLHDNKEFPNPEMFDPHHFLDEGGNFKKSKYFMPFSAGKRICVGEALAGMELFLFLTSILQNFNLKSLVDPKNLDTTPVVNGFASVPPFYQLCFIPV

Cytochrome P450 2D6 = Cytochrome P450 2D6 (Homo sapiens, UniProt P10635); experiment: Inhibition of CYP2D6 (unknown origin); assay type: ADME
Cytochrome P450 2D6, sequence (P10635 whole entry): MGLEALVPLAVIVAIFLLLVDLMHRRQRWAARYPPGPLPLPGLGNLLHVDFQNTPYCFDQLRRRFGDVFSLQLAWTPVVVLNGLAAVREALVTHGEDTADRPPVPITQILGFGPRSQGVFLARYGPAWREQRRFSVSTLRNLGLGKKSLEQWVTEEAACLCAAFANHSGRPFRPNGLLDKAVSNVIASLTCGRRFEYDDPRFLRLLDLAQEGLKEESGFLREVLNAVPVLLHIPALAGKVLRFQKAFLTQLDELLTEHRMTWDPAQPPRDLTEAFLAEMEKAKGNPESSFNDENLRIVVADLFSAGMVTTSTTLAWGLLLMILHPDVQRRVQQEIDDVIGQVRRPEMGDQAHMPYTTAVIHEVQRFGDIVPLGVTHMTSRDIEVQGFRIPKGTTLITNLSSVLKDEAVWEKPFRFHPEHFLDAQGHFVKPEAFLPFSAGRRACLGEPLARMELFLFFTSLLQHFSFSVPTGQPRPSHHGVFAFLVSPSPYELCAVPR

[14] = Volume of distribution at steady state in cynomolgus monkey at 1 mg/kg, iv or 5 mg/kg, po measured up to 12 or 24 hrs post dose by LC-MS/MS analysis; assay type: ADME, organism-based, Macaca fascicularis; details: in vivo, read-out: Vdss
Summary of the method: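 Three female cynomolgus monkeys per group, single dose: IV 1.5 μmol/kg in 5% DMSO/10% Solutol in saline, pH 6.5 (2 mL/kg), or PO 7.8 μmol/kg in 5% Solutol in 20% Captisol, 25 mM PBS, pH 2 (5 mL/kg). Parameters come from plasma concentration–time data; mean ± SD.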

[15] = Drug level in cynomolgus monkey plasma at 10 mg/kg, po measured at 0.5 hr post dose by LC-MS/MS analysis; assay type: ADME, organism-based, Macaca fascicularis; summary of the method: as §1
[16] = Intrinsic clearance in rat; assay type: ADME
[17] = Drug level in cynomolgus monkey CSF at 10 mg/kg, po measured at 2 hrs post dose by LC-MS/MS analysis; assay type: ADME, organism-based, Macaca fascicularis, Cerebrospinal fluid; details: read-out: Drug uptake; summary of the method: as §1
Rattus norvegicus [18] = experiment: In vivo inhibition of glycine transporter-1 in Sprague-Dawley rat assessed as CSF glycine level at 10 mg/kg, po qd for 5 days measured 2 hrs post last dose by LC-MS/MS analysis relative to control; assay type: functional; parameters: scale not given: the % may be the effect or the level left
Summary of the method: (§2)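 Drug-naive Sprague-Dawley rats, n = 5 per group, dosed orally once daily for 5 days with vehicle or 1.6, 4.8 or 16.1 μmol/kg. Vehicle was 5% Solutol / 20% Captisol in 25 mM PBS, pH 2. Killed 2 h or 48 h after the last dose. CSF glycine was expressed as % of vehicle control (vehicle 2 h post last dose), mean ± SEM. Two-way ANOVA with Tukey test.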

Rattus norvegicus [19] = experiment: In vivo inhibition of glycine transporter-1 in Sprague-Dawley rat assessed as CSF glycine level at 30 mg/kg, po measured 2 hrs post dose by LC-MS/MS analysis relative to control; assay type: functional; parameters: scale not given: the % may be the effect or the level left
Summary of the method: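 Drug-naive Sprague-Dawley rats, n = 5 per group, given acute oral doses of 0.4-160.9 μmol/kg (0.3-100 mg/kg). Vehicle was Solutol 5% in 20% Captisol / 25 mM PBS, pH 2. Killed 2 h post-dose. CSF glycine was quantified by LC-MS/MS with a deuterated-glycine standard and expressed as % vehicle control, mean ± SEM. Two-way ANOVA with Tukey test.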

Rattus norvegicus [20] = experiment: In vivo inhibition of glycine transporter-1 in Sprague-Dawley rat assessed as CSF glycine level at 3 mg/kg, po qd for 5 days measured 2 hrs post last dose by LC-MS/MS analysis relative to control; assay type: functional; parameters: scale not given: the % may be the effect or the level left; summary of the method: as §2
[21] = Drug level in Sprague-Dawley rat CSF at 30 mg/kg, po measured 2 hrs post dose by LC-MS/MS analysis; assay type: ADME, organism-based, Cerebrospinal fluid; details: read-out: Drug uptake
Summary of the method: (§3)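 Drug-naive Sprague−Dawley rats (n = 4−5/group) were dosed orally once in 5% Solutol plus 20% Captisol in 25 mM PBS, pH 2, and euthanized 2 h later by CO₂. CSF was drawn from the cisterna magna. Drug was measured in CSF, brain and plasma; data as mean ± SEM.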

[22] = Drug level in Sprague-Dawley rat plasma at 30 mg/kg, po measured 2 hrs post dose by LC-MS/MS analysis; assay type: ADME, organism-based; summary of the method: as §3

- Papp A→B [1]: 23.9 ×10⁻⁶ cm/s
- fraction unbound [2]: 0.12
- concentration at 12 h [3]: 135 ng/mL
- Drug uptake [5]: Dose-dependent effect
- concentration at 0.5 h [6]: 1.8 ng/mL
- fraction unbound [7]: 0.19
- Kp at 2 h [8]: 0.1 to 0.2
- concentration at 24 h [9]: 1.2 ng/mL
- Vd [10]: 1.75 L/kg
- Drug uptake [11]: Dose-dependent effect
- CL [12]: 4 microL/ml/min
- IC50 (Cytochrome P450 3A4): > 7.2 µM
- AUC(0-t) at 24 h [13]: 1960 ng·h/mL
- IC50 (Cytochrome P450 2C9): > 7.2 µM
- IC50 (Cytochrome P450 2D6): > 7.2 µM
- Vd [14]: 1.93 L/kg
- concentration at 0.5 h [15]: 67.9 ng/mL
- CL [16]: 6 microL/ml/min
- concentration at 2 h [17]: 11.3 ng/mL
SMILES: CC(NC(=O)c1ccc(C(F)(F)F)cc1Cl)C1(N2CCN(S(=O)(=O)c3cn(C)nn3)CC2)CCC(F)(F)CC1.Cl (single isomer, unassigned; (+))
- IC50 [4]: 20.2 µM

- concentration at 2 h [21]: 8.3 nM
- concentration at 2 h [22]: 490 nM
SMILES: Cl.Cn1cc(S(=O)(=O)N2CCN(C3(CNC(=O)c4ccc(C(F)(F)F)cc4Cl)CCC(F)(F)CC3)CC2)nn1
- Activity (Rattus norvegicus [18]): 315%
- Activity (Rattus norvegicus [19]): 317.2%
- Activity (Rattus norvegicus [20]): 266.3%
